Experimental data: ChEMBL document CHEMBL3352024, “A new series of HAPs as anti-HBV agents targeting at capsid assembly” (Bioorg Med Chem Lett, 2014)
Active and inactive are the calls of the source. The rule behind the calls is not given here.

How the values were obtained:
[1] = (§1) Selectivity index, ratio of TC50 for human HepG2.2.15 cells to IC50 for hepatitis B virus infected in human HepG2.2.15 cells; assay type: toxicity, cell-based
Hepatitis B virus [2] = assay: Antiviral activity against hepatitis B virus infected in human HepG2.2.15 cells assessed as inhibition of viral replication; assay type: functional, organism-based; conditions: hepg2 2.2.15
[3] = Cytotoxicity against human HepG2.2.15 cells after 48 hrs; assay type: cell-based; conditions: hepg2 2.2.15, 48 h
Summary of the method: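 HepG2.2.15 cells exposed to compounds for 48 h; cell viability then determined as the cytotoxicity read-out.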

hepatitis B virus [4] = assay: as §1; assay type: toxicity, cell-based; conditions: HepG2.2.15 cells, read-out: Selectivity Index
[5] = biological target: Core antigen (Hepatitis B virus) (UniProt Q03732); assay: Inhibition of hepatitis B virus capsid assembly after 24 hrs by HPLC analysis
Summary of the method: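 Cp149 capsid protein is mixed with compound in 2× assembly buffer and incubated 24 h. Reactions are analysed by size-exclusion chromatography on an HPLC with autoinjection, on a column equilibrated in 100 mM HEPES pH 7.5, 300 mM NaCl at 0.6 ml/min. Recovered protein is assigned to void (8.5 min), capsid (9.5 min) and dimer (12.5 min) peaks.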

Hepatitis B virus [6] = assay: Inhibition of hepatitis B virus capsid cp149 assembly assessed as reduction in dimer formation at capsid-compound ratio of 1:2 to 1:4 after 24 hrs by HPLC analysis

Chain of Core antigen (Hepatitis B virus) (Q03732 as listed by the source): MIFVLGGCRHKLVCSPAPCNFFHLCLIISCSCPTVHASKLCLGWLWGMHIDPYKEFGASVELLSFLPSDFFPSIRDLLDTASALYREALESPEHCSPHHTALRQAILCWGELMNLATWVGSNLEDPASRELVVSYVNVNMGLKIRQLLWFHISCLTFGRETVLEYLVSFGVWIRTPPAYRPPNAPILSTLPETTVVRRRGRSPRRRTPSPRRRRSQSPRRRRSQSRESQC

| IC50 (Hepatitis B virus [2]) [µmol] | SMILES | Selectivity Index [1] | TC0 [3] [µmol] | TC50 [3] [µmol] | selectivity ratio (hepatitis B virus [4]) | inhibition [5] | inhibition (Hepatitis B virus [6]) |
| --- | --- | --- | --- | --- | --- | --- | --- |
| 10.24 | CCOC(=O)C1=C(CN2CCCCC2)NC(c2c(F)cc(F)cc2F)=NC1c1ccc(F)cc1Cl (stereo not drawn) |  | 14.56 | 25.21 | 2.46 |  |  |
|  | CCCN1CCN(CC2=C(C(=O)OCC)C(c3ccc(F)cc3Cl)N=C(c3c(F)cc(F)cc3F)N2)CC1 (stereo not drawn) |  | 4.45 | 31.25 |  |  |  |
|  | CCOC(=O)C1=C(CN2CCSCC2)NC(c2c(F)cc(F)cc2F)=NC1c1ccc(F)cc1Cl (stereo not drawn) |  | 4.68 | 32.73 |  |  |  |
|  | CCOC(=O)C1=C(CN2CCN(C(=O)OCC)CC2)NC(c2c(F)cc(F)cc2F)=NC1c1ccc(F)cc1Cl (stereo not drawn) |  | 4.22 | 29.6 |  |  |  |
| 7.55 | CCOC(=O)C1=C(CN2CCN(C)CC2)NC(c2c(F)cc(F)cc2F)=NC1c1ccc(F)cc1Cl (stereo not drawn) |  | 14.1 | 98.74 | 13.1 |  |  |
| 4.35 | CCOC(=O)C1=C(CN2CCOCC2)NC(c2c(F)cc(F)cc2N2CCOCC2)=NC1c1ccc(F)cc1Cl (stereo not drawn) |  | 12.81 | 55.25 | 12.7 |  |  |
| 6.71 | CCOC(=O)C1=C(CN2CCN(CC)CC2)NC(c2c(F)cc(F)cc2F)=NC1c1ccc(F)cc1Cl (stereo not drawn) |  | 13.78 | 41.3 | 6.16 |  |  |
| 14.17 | Nc1ccn([C@@H]2CS[C@H](CO)O2)c(=O)n1 [LAMIVUDINE] |  | 0.82 | 5.75 |  |  |  |
|  | CCOC(=O)C1=C(CN2CCOCC2)NC(c2c(F)cc(F)cc2F)=NC1c1ccc(F)cc1Cl (stereo not drawn) [listing 2 of 2 here] |  |  |  |  | Active | Active |
| 9.56 | CCOC(=O)C1=C(CN2CCC(C)CC2)NC(c2c(F)cc(F)cc2F)=NC1c1ccc(F)cc1Cl (stereo not drawn) |  | 4.65 | 32.98 |  |  |  |
| 5.74 | CCOC(=O)C1=C(CN2CCNC(=O)C2)NC(c2c(F)cc(F)cc2F)=NC1c1ccc(F)cc1Cl (stereo not drawn) |  | 4.7 | 32.85 | 5.72 |  |  |
|  | CCOC(=O)C1=C(CN2CCCC2)NC(c2c(F)cc(F)cc2F)=NC1c1ccc(F)cc1Cl (stereo not drawn) |  | 14.96 | 77.29 |  |  |  |
| 6.66 | CCOC(=O)C1=C(CN(CCO)CCO)NC(c2c(F)cc(F)cc2F)=NC1c1ccc(F)cc1Cl (stereo not drawn) |  | 13.98 | 54.02 | 8.11 |  |  |

| SMILES | IC50 (Hepatitis B virus [2]) [µmol] | Selectivity Index [1] | TC0 [3] [µmol] | TC50 [3] [µmol] | selectivity ratio (hepatitis B virus [4]) | inhibition [5] | inhibition (Hepatitis B virus [6]) |
| --- | --- | --- | --- | --- | --- | --- | --- |
| CCOC(=O)C1=C(CN2CCOCC2)NC(c2c(F)cc(F)cc2F)=NC1c1ccc(F)cc1Cl (stereo not drawn) [listing 1 of 2 here] | 10.57 | 3.19 | 4.83 | 33.75 |  |  |  |
| CCOC(=O)C1=C(CN2CCOCC2)NC(c2c(F)cc(F)cc2F)=NC1c1ccc(F)cc1Cl.Cl (stereo not drawn) | 2.35 | 13.37 | 4.51 | 31.48 |  |  |  |
